Test results reported in ChEMBL document CHEMBL1153088, “Discovery of benzo[g]indol-3-carboxylates as potent inhibitors of microsomal prostaglandin E(2) synthase-1” (Bioorg Med Chem, 2009).
Each block holds one compound with its values, some of them ahead of it. The source made the active and inactive calls. No cut-off for these calls is given here.

Key:
Rattus norvegicus [1] = assay: Antiinflammatory activity in Wistar Han rat assessed as LTB4 level at 4 mg/kg, ip administered 30 mins before carrageenan challenge (reference value: 1.17 +/- 0.21 ng); format: functional; conditions: route intraperitoneal
Rattus norvegicus [2] = assay: Antiinflammatory activity in Wistar Han rat assessed as 6-Keto PGF1alpha level at 4 mg/kg, ip administered 30 mins before carrageenan challenge (reference value: 3.00 +/- 1.02 ng); format: functional; conditions: route intraperitoneal
A549 = assay: Toxicity in human A549 cells assessed as reduction of cell viability by MTT assay; format: cell-based
How it was run: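 A549 cells (4×10^4 per 100 µl) were plated for 16 h, then exposed to compounds at 30 µM (DMSO ≤0.3%) for 5 h. MTT was added for 4 h, formazan was solubilized in 10% SDS/20 mM HCl, and absorbance at 595 nm was read relative to vehicle-treated cells.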

Rattus norvegicus [3] = assay: Antiinflammatory activity in Wistar Han rat assessed as PGE2 level at 4 mg/kg, ip administered 30 mins before carrageenan challenge (reference value: 2.79 +/-0.39 ng); format: functional; conditions: route intraperitoneal
Mus musculus [4] = assay: Antiinflammatory activity in CD1 mouse assessed as inhibition of carrageenan-induced paw edema at 4 mg/kg, ip administered 30 mins before carrageenan challenge relative to untreated control; format: functional; conditions: route intraperitoneal
How it was run: (§1)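 Male adult CD1 mice, n=10 per group, given the compound ip (vehicle 2% DMSO) 30 min before subplantar 1% λ-carrageenan in saline (0.05 ml). Paw volume was measured double blind by hydroplethysmometer just before injection and at 2, 4 and 6 h. Inhibition was taken at the 4 h reading versus vehicle.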

Rattus norvegicus [5] = assay: Antiinflammatory activity in Wistar Han rat assessed as reduction in inflammatory cell numbers at 4 mg/kg, ip administered 30 mins before carrageenan challenge; format: functional, organism-based; design: dose 4 mg/kg
Rattus norvegicus [6] = assay: Antiinflammatory activity in Wistar Han rat assessed as reduction in exudate volume at 4 mg/kg, ip administered 30 mins before carrageenan challenge; format: functional, organism-based; design: dose 4 mg/kg
[7] = biological target: Prostaglandin G/H synthase 1 (Homo sapiens) (UniProt P23219); assay: Inhibition of COX1 in platelets assessed as inhibition of 12-HHT formation at 10 uM by RP-HPLC
Chain of Prostaglandin G/H synthase 1 (Homo sapiens) (P23219 whole entry): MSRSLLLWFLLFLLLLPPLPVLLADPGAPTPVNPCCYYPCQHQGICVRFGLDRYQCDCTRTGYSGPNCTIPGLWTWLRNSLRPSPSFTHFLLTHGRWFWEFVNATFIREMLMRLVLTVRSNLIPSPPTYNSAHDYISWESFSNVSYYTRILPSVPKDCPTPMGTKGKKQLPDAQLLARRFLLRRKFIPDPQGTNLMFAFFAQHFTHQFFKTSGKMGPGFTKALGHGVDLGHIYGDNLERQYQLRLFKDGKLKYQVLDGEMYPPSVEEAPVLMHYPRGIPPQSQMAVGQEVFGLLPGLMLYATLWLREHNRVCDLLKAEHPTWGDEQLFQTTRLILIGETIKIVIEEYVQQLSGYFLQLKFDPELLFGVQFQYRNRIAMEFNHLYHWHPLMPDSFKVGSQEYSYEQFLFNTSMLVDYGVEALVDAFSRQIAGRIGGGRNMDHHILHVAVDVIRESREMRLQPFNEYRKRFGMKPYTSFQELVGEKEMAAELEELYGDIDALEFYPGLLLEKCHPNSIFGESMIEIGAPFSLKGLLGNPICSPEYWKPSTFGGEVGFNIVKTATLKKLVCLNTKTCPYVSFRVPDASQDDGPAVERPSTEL
How it was run: (§2)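 Freshly isolated human platelets (10^8/ml PBS with 1 mM CaCl2) were preincubated with compound (DMSO ≤0.3%), then stimulated with 5 µM AA for 5 min at 37 °C. 12-HHT was extracted and quantified by RP-HPLC. Mean ± SE, n=3–5.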

[8] = biological target: T1, Prostaglandin G/H synthase 2 (Homo sapiens) (UniProt P35354); assay: Inhibition of COX2 in IL1-beta induced human A549 cells assessed as 6-keto-PGF1-alpha formation up to 30 uM preincubated for 15 mins by ELISA; format: cell-based
T1 sequence (whole entry): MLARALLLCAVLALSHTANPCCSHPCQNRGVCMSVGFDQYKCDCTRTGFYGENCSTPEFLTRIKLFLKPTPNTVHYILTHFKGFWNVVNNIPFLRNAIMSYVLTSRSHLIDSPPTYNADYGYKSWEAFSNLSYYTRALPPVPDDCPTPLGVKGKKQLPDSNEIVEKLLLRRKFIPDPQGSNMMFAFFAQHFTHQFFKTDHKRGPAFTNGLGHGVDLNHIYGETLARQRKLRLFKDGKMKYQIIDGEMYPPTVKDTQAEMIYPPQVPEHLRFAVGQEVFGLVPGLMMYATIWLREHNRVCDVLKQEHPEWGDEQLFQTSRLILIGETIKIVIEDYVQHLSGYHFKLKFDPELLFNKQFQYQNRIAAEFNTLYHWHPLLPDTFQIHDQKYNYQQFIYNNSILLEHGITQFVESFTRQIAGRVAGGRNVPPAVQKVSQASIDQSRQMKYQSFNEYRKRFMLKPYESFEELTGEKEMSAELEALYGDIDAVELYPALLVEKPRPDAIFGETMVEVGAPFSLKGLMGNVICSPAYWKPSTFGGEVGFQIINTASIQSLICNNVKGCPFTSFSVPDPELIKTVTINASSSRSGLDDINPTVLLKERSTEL
How it was run: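 A549 cells were induced with IL-1β (1 ng/ml, 72 h, 2% FCS). Cells at 5×10^6 per ml PBS with 1 mM CaCl2 were preincubated 15 min at 37 °C, then given 30 µM AA for 15 min at 37 °C, and the reaction was stopped on ice. Released 6-keto PGF1α was measured by monoclonal-antibody ELISA with β-galactosidase tracer read at 550 nm.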

Mus musculus [9] = assay: Antiinflammatory activity in CD1 mouse assessed as inhibition of carrageenan-induced paw edema at 0.25 mg/kg, ip administered 30 mins before carrageenan challenge relative to untreated control; format: functional; conditions: route intraperitoneal; how it was run: as §1
Mus musculus [10] = assay: Antiinflammatory activity in CD1 mouse assessed as inhibition of carrageenan-induced paw edema at 1 mg/kg, ip administered 30 mins before carrageenan challenge relative to untreated control; format: functional; conditions: route intraperitoneal; how it was run: as §1
[11] = biological target: T2, Prostaglandin G/H synthase 1 (Ovis aries) (UniProt P05979); assay: Inhibition of ovine COX1 assessed as residual enzyme activity at 10 uM relative to untreated control
T2 sequence (whole entry): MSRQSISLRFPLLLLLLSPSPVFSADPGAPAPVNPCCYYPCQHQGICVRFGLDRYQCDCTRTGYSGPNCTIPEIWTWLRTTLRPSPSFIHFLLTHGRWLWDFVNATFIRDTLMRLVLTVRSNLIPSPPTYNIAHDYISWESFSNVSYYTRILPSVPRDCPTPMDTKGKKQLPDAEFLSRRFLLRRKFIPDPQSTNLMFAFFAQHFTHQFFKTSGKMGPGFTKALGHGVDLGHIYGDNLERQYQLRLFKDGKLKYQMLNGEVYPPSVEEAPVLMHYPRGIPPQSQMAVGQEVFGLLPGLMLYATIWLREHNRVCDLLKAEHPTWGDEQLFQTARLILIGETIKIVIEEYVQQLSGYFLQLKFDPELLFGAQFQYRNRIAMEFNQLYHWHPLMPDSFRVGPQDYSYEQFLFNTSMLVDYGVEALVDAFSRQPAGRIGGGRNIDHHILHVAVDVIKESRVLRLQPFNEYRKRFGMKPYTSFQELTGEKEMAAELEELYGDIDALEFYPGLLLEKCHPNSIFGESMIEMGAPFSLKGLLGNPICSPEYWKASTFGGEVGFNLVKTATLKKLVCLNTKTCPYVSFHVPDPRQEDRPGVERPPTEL
How it was run: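 Purified ovine COX-1 (50 units) in 1 ml of 100 mM Tris pH 8 containing 5 mM glutathione, 5 µM hemoglobin and 100 µM EDTA was preincubated with compound for 5 min at 4 °C and prewarmed 60 s at 37 °C. The reaction was started with 5 µM AA and run 5 min at 37 °C, and 12-HHT was analysed by HPLC.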

[12] = biological target: T3, Prostaglandin E synthase (Homo sapiens) (UniProt O14684); assay: Inhibition of mPGES1 in IL1-beta induced human A549 cell microsomal membrane at 10 uM assessed as enzyme residual activity by PGE2 formation assay relative to untreated control; format: microsomes; conditions: Microsome
T3 sequence (whole entry): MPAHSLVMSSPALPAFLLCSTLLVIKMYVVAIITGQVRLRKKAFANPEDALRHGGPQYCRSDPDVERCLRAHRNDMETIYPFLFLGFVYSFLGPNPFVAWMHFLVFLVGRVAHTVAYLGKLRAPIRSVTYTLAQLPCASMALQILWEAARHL
How it was run: (§3)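 Microsomes from A549 cells treated with IL-1β (1 ng/ml, 72 h) were used at 50 µg/ml in 0.1 M potassium phosphate pH 7.4 with 2.5 mM glutathione. Compound (DMSO 1% final) was preincubated 15 min at 4 °C, then PGH2 was added (20 µM final) for 1 min at 4 °C.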

Prostaglandin E synthase [13] = biological target: T4, Prostaglandin E synthase (Homo sapiens, UniProt O14684); assay: Inhibition of mPGES1 in IL1-beta induced human A549 cell microsomal membrane assessed as blockade of conversion of PGH2 to PGE2; format: microsomes, Microsome; how it was run: as §3
T4 sequence (O14684 whole entry): T3 sequence (whole entry)

Prostaglandin E synthase [14] = biological target: T4, Prostaglandin E synthase; assay: Inhibition of mPGES1 in IL1-beta induced human A549 cells assessed as PGE2 production preincubated for 10 mins; format: cell-based; conditions: read-out: IC50
How it was run: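 Intact IL-1β-induced A549 cells (4×10^6/ml PBS, 1 mM CaCl2) were preincubated with compound (DMSO ≤0.3%) for 10 min at 37 °C. They were then stimulated with 2.5 µM A23187 plus 1 µM AA and [3H]AA (18.4 kBq) for 15 min, and the reaction was stopped on ice. [3H]PGE2 was separated by RP-18 SPE/HPLC and counted by liquid scintillation.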

[15] = biological target: Prostaglandin G/H synthase 1 (Homo sapiens) (UniProt P23219); assay: Inhibition of COX1 in platelets assessed as inhibition of 12-HHT formation up to 30 uM uM by RP-HPLC; how it was run: as §2
[16] = biological target: T3, Prostaglandin E synthase (Homo sapiens); assay: Inhibition of mPGES1 in IL1-beta induced human A549 cells assessed as PGE2 production at 30 uM preincubated for 10 mins; format: cell-based; design: scale not given: the % may be the effect or the level left
How it was run: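 Intact IL-1β-induced A549 cells (4×10^6/ml PBS, 1 mM CaCl2) were preincubated with compound (DMSO ≤0.3%) for 10 min at 37 °C. [3H]PGE2 was separated by RP-18 SPE/HPLC and counted by liquid scintillation.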

Rattus norvegicus [17] = assay: Antiinflammatory activity in Wistar Han rat assessed as reduction in exudate volume at 5 mg/kg, ip administered 30 mins before carrageenan challenge; format: functional, organism-based; design: dose 5 mg/kg
Rattus norvegicus [18] = assay: Antiinflammatory activity in Wistar Han rat assessed as reduction in inflammatory cell numbers at 5 mg/kg, ip administered 30 mins before carrageenan challenge; format: functional, organism-based; design: dose 5 mg/kg
Mus musculus [19] = assay: Antiinflammatory activity in CD1 mouse assessed as inhibition of carrageenan-induced paw edema at 5 mg/kg, ip administered 30 mins before carrageenan challenge relative to untreated control; format: functional; conditions: route intraperitoneal; how it was run: as §1

inhibition [7]: 43%
inhibition [8]: inactive
Activity [11]: 12%
SMILES: CCOC(=O)c1c(Cc2cccc(Cl)c2)[nH]c2c1cc(O)c1ccccc12
Activity (Rattus norvegicus [1]): 0.6 ng
Activity (Rattus norvegicus [2]): 2.02 ng
Activity (A549): Non-toxic
Activity (Rattus norvegicus [3]): 1.3 ng
inhibition in vivo at 4 mg/kg (Mus musculus [4]): 61%
inhibition (Rattus norvegicus [5]): Active
inhibition (Rattus norvegicus [6]): Active
inhibition in vivo at 0.25 mg/kg (Mus musculus [9]): 37%
inhibition in vivo at 1 mg/kg (Mus musculus [10]): 53%

IC50 (Prostaglandin E synthase [13]): 3.1 µM
Activity [12]: 25%
inhibition [11]: inactive
SMILES: CCOC(=O)c1c(Cc2cccc(Cl)c2)n(-c2ccc(-c3ccccc3)cc2)c2ccc(O)cc12

Activity [12]: 55%
SMILES: CCOC(=O)c1c(Cc2cccc(Cl)c2)[nH]c2ccc(O)cc12

Continued, compound first:

SMILES: CCOC(=O)c1c(CCc2cccc(Cl)c2)[nH]c2c1cc(O)c1ccccc12
Activity [12]: 57%

SMILES: CCOC(=O)c1c(Cc2ccccc2Cl)[nH]c2c1cc(O)c1ccccc12
IC50 (Prostaglandin E synthase [13]): 0.1 µM
IC50 (Prostaglandin E synthase [14]): 20.5 µM
inhibition [15]: inactive
Activity [12]: 14%
Activity [16]: 35%
inhibition [8]: inactive
Activity [11]: 89%

SMILES: CCOC(=O)c1c(Cc2cccc(Br)c2)[nH]c2c1cc(O)c1ccccc12
Activity [11]: 82%

SMILES: CCOC(=O)c1c(Cc2cccc(Cl)c2)n(Cc2ccccc2)c2c1cc(O)c1ccccc12
inhibition [12]: inactive
Activity [16]: 35%

SMILES: COc1ccc2c(c1)c(CC(=O)O)c(C)n2C(=O)c1ccc(Cl)cc1 [INDOMETHACIN]
inhibition (Rattus norvegicus [17]): Active
inhibition (Rattus norvegicus [18]): Active
inhibition in vivo at 5 mg/kg (Mus musculus [19]): 57%

SMILES: CCOC(=O)c1c(Cc2cccc(OC)c2)[nH]c2c1cc(O)c1ccccc12
Activity [11]: 89%
